Reference: ChEMBL document CHEMBL3526151, “Reversible disulfide formation of the glutamate carboxypeptidase II inhibitor E2072 results in prolonged systemic exposures in vivo” (Drug Metab Dispos, 2012)

Experiments:
Type in all cases: ADME, organism-based
[1] = Cmax in Sprague-Dawley rat at 5 mg/kg, iv by LC-MS/MS analysis; parameters: dose 5 mg/kg, route intravenous; details: in vivo
Outline: (§1)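 Male Sprague-Dawley rats (n = 5) given the homodisulfide intravenously at 5 mg/kg. Blood collected up to 7 days into heparin/NEM tubes. Plasma analyzed by LC-MS/MS for both monomer and dimer. Noncompartmental AUC, Cl and Vd calculated. Mean ± S.D.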

[2] = Tmax in Sprague-Dawley rat at 5 mg/kg, iv by LC-MS/MS analysis; parameters: dose 5 mg/kg, route intravenous; details: in vivo
[3] = AUC(0 to last) in Sprague-Dawley rat at 5 mg/kg, iv by LC-MS/MS analysis; parameters: time 0 - last, dose 5 mg/kg, route intravenous; details: plasma; outline: as §1
[4] = AUC(0 to infinity) in Sprague-Dawley rat at 5 mg/kg, iv by LC-MS/MS analysis; parameters: dose 5 mg/kg, route intravenous, time infinity; details: plasma; outline: as §1
[5] = Clearance in Sprague-Dawley rat at 5 mg/kg, iv by LC-MS/MS analysis; parameters: dose 5 mg/kg, route intravenous; details: in vivo; outline: as §1
[6] = Volume of distribution in Sprague-Dawley rat at 5 mg/kg, iv by LC-MS/MS analysis; parameters: dose 5 mg/kg, route intravenous; details: in vivo
[7] = Elimination half life in Sprague-Dawley rat at 5 mg/kg, iv by LC-MS/MS analysis; parameters: dose 5 mg/kg, route intravenous; details: in vivo, read-out: beta t1/2 (converted)
Outline: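 Male Sprague-Dawley rats received a single IV dose of either 10 mg/kg parent drug (n = 6) or 5 mg/kg homodisulfide (n = 5), in 50 mM HEPES-buffered saline, pH 7.4. Blood was collected into NEM-containing heparinized tubes for up to 7 days. Parent drug and homodisulfide in plasma were quantified by LC-MS/MS. Terminal t1/2β was calculated as 0.693/λz.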

`O=C(O)c1cccc(-c2cccc(CCSSCCc3cccc(-c4cccc(C(=O)O)c4)c3C(=O)O)c2C(=O)O)c1` showed a Cmax [1] of 104 µg/mL, a Tmax [2] of 6.6 min and an AUC(0-t) [3] of 2490 µg·h/mL. The AUC(0-inf) [4] was 3540 µg·h/mL, the clearance [5] was 1.5 mL/h/kg and the Vd [6] was 209 L/kg. For the same compound, the half-life [7] was 101 h.
